Screening data as filed in PubChem BioAssay.
PAFAH1B2 inh: blocks human PAF acetylhydrolase 1b catalytic subunit 2; P68402; recombinant PAFAH1B2, FP-rhodamine activity probe, fluorescence polarization; inhibition, % at 3.39 µM; 340,000 compounds, 1.2% hits; AID 492953;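 active means inhibition above the mean of all tested compounds plus 3 SD, cut at about 24% in these data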;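 further: 0% = enzyme with DMSO and 100% = wells lacking PAFAH1B2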
Target sequence (P68402 whole entry, looked up): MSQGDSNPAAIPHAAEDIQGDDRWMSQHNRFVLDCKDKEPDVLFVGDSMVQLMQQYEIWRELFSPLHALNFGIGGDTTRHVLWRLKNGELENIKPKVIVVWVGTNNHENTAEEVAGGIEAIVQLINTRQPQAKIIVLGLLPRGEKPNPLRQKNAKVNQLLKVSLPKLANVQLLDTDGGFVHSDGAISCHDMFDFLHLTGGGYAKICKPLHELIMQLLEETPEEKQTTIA
IMP-1 inh: inhibitors of Pseudomonas aeruginosa IMP-1 metallo-beta-lactamase; purified IMP-1, nitrocefin hydrolysis, epi-absorbance fluorescence; inhibition, % at 5.6 µM; 290,000 compounds, 0.45% hits; AID 1556;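 active means inhibition above the mean plus 3 SD of all compounds in the same screening run, cut at about 4.5% in these data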;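 further: 0% = IMP-1 with DMSO and 100% = DMSO wells lacking enzyme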
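Assay system: purified IMP-1; Quantity: IMP-1 0.2 nM before substrate addition; Medium: HEPES buffer pH 7.1 with ZnSO4 and Brij 35; Incubation: 15 min enzyme–compound preincubation, then 25 min nitrocefin reaction, 25 °C; Signal: fluorescence quenching readout, ex 480/em 530 nm; Controls: DMSO with and without IMP-1; Repeats: singlicate testing.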
pPAFAH inh: pPAFAH (human) enzyme inhibition; Q13093; recombinant pPAFAH, FP-rhodamine probe fluorescence polarization; inhibition, % at 3.39 µM; 330,000 compounds, 1.5% hits;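 active means inhibition above the mean inhibition across the screen plus 3 SD, cut at about 25% in these data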;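 further: inhibitors block binding of the rhodamine activity-based probe so polarization drops; 0% = enzyme with DMSO and 100% = wells lacking pPAFAH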
Target sequence (Q13093 whole entry, looked up): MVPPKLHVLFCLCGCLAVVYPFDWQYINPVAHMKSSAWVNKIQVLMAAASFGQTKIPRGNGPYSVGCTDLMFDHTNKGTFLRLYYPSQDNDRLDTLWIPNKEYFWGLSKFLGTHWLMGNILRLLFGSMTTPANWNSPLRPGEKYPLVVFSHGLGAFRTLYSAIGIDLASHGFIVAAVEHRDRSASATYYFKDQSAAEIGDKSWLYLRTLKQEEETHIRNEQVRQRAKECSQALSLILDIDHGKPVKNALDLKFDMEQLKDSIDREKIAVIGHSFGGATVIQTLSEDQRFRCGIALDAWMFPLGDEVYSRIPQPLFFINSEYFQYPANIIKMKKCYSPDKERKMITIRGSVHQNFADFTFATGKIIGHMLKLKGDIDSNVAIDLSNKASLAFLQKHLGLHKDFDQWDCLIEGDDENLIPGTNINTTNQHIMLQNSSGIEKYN
PAFAH1B3 inh: inhibitors of human PAFAH1B3. recombinant PAFAH1B3, FP-rhodamine probe, fluorescence polarization. inhibition, % at 3.39 µM. 340,000 compounds, 0.28% hits;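 active means inhibition above the screen-wide average of all tested compounds plus 3 SD, cut at about 25% in these data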;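 further: 0% = enzyme with DMSO only and 100% = wells lacking PAFAH1B3 protein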
VIM-2 inhibitor: blocks Pseudomonas aeruginosa VIM-2 metallo-beta-lactamase | purified VIM-2, nitrocefin hydrolysis, epi-absorbance fluorescence | inhibition, % at 5.6 µM | 290,000 compounds, 0.89% hits;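 active means inhibition above the mean of all tested compounds plus 3 SD, cutoff set per screening run, cut at about 7.5% in these data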;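 further: red hydrolysis product quenches plate fluorescence so inhibitors raise well fluorescence; 0% = enzyme with DMSO and 100% = DMSO without enzyme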
PAFAH2 inh: PAFAH2 (human) inhibition. 340,000 compounds, 0.99% hits. Q99487. inhibition, % at 3.39 µM. AID 492956. recombinant PAFAH2, FP-rhodamine activity probe, fluorescence polarization;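 active means inhibition above the mean over all tested compounds plus 3 SD, cut at about 30% in these data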;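 further: inhibitors block probe labeling of enzyme so polarization drops; 0% = enzyme with DMSO and 100% = wells lacking PAFAH2 protein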
PAFAH2 confirm: PAFAH2 (human) inhibition, confirmed; 2,300 compounds, 65% hits; inhibition, % at 3.39 µM; recombinant PAFAH2, FP-rhodamine activity probe, fluorescence polarization; shares compounds with PAFAH2 inh;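 active means mean inhibition over three repeats above a set limit taken from the earlier primary screen, cut at about 30% in these data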;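 further: inhibitor blocks binding of rhodamine activity probe so polarization falls; 0% = enzyme with DMSO and 100% = wells lacking PAFAH2 protein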
Starred values were filed as active, the others as inactive; / = no result shown. This is a sample that favours compounds with a hit; in the whole collection about 3.6% have one here.

SMILES	PAFAH1B2 inh	IMP-1 inh	pPAFAH inh	PAFAH1B3 inh	VIM-2 inhibitor	PAFAH2 inh	PAFAH2 confirm
O=C(O)c1ccccc1N/N=C/C1=C(N2CCOCC2)C(=C\c2ccccc2)/CC1	7	2	20	6	0	22	/
Cc1ccc(NC2c3ncccc3C(=O)N2Cc2cccs2)cc1C (configuration not stated)	0	-4	-2	1	-1	69*	-8
CC(=O)Nc1ccc(C(=O)OCC(=O)Nc2ccccc2F)cc1	2	-1	-2	1	-1	69*	70*
CCOc1ncccc1C(=O)OCC(=O)Nc1cccc(S(N)(=O)=O)c1	-3	-5	6	3	-7	33*	15
CSCCC(NS(=O)(=O)c1ccc(C)cc1)C(=O)N1CCN(S(=O)(=O)c2ccc(F)cc2)CC1 (configuration not stated)	12	/	3	5	/	4	/
O=C(COC(=O)/C=C/c1cccc(F)c1)NC1CCCCCC1	6	/	10	8	/	82*	80*
COC(=O)c1ccc2c(c1O)C(=O)c1ccccc1C2=O	-1	-3	8	12	1	3	/
O=C(COC(=O)/C=C/c1cccc(F)c1)NC1CCCC1	-3	/	9	0	/	73*	67*
Cc1c(Cl)cnc(NC(=O)COC(=O)/C=C/c2ccco2)c1Cl	3	/	/	-1	/	34*	22
CCn1c(=O)c(CCC(=O)N2CCN(c3ccccn3)CC2)c(C)c2c(C)nn(-c3cccc(C)c3)c21	3	0	1	10	4	-2	/
CC1OC2(C)OC(=N)C1(C#N)C(C#N)(C#N)C2c1ccccc1 (configuration not stated)	13	-3	6	12	-3	18	/
CC(=O)Nc1ccc(NC(=O)COC(=O)c2n[nH]c3ccccc23)cc1	-2	-1	-1	5	-3	-1	/
CN(C(=O)COC(=O)c1ccc(Cl)s1)C1(C#N)CCCCC1	0	/	/	-7	/	30*	13
CCCCn1c(-c2csc(CCC)c2)n[nH]c1=S	3	-3	7	10	1	9	/
CN(C(=O)COC(=O)c1ccc(Cl)c(S(=O)(=O)N2CCCCC2)c1)C1(C#N)CCCCC1	1	/	2	3	/	30*	15
CC(C)(C)c1cc(CCC(=O)NCC2CCCO2)cc(C(C)(C)C)c1O (configuration not stated)	0	-3	0	6	-2	-1	/
CCCc1cc(=O)[nH]c(SCC(=O)N2CC3(C)CC2CC(C)(C)C3)n1 (configuration not stated)	22	/	1	7	/	36*	15
CC(=O)N1CCC(O)(c2ccc3c(c2)OCO3)CC1	1	-3	3	-1	-1	2	/
COc1ccc(-c2oc3ccc(-c4cc(OC)c(OC)c(OC)c4)cc3c2C#Cc2ccccn2)cc1	-1	/	5	11	/	8	/
O=C(COC(=O)/C=C/c1ccccc1)NCCNC(=O)COC(=O)/C=C/c1ccccc1	1	/	-8	2	/	-1	/
Brc1ccccc1OCCCCn1cnc2ccccc21	4	1	2	2	-3	35*	4
O=S(=O)(c1ccc(F)cc1)N1CCN(CCc2ccccc2)CC1	5	-2	-7	-1	1	-4	/
Cc1ccccc1CNC(=O)C(=O)NCCC1CCCCN1S(=O)(=O)c1cccs1 (configuration not stated)	16	/	10	11	/	3	/
COc1ccc(CNc2ncc(-c3ccccc3)n2C)cc1	1	-1	0	2	-2	7	/
O=C(COC(=O)/C=C/c1ccco1)NCCc1ccccc1	2	-2	5	12	-1	32*	21
SMILES	PAFAH1B2 inh	IMP-1 inh	pPAFAH inh	PAFAH1B3 inh	VIM-2 inhibitor	PAFAH2 inh	PAFAH2 confirm
Cc1cccc(NC(=O)CNC(=O)c2ccc(-n3cncn3)c([N+](=O)[O-])c2)c1C	-4	/	-2	5	/	38*	-3
COc1cc(/C=C/C(=O)OCC(=O)Nc2ccc3c(c2)OCCO3)ccc1O	3	-3	10	0	-3	75*	80*
O=C(Cc1cccs1)NCc1ccc(Cl)cc1Cl	9	-3	6	5	-1	5	/
COc1ccc(/C=N\NC(=S)SCN2C(=O)C3CCC(C)(C2=O)C3(C)C)cc1 (configuration not stated)	1	-5	7	4	-2	12	/
CC1CCCC(NC(=O)COC(=O)/C=C/c2ccc(F)cc2)C1C (configuration not stated)	0	/	8	5	/	65*	69*
CC(C)CNC(=O)COC(=O)c1ccc(F)cc1Cl	4	-1	13	-3	-1	35*	19
CN(C)/C=C1/Sc2ccccc2C1=O	6	-3	1	-8	6	-12	/
COc1ccc(C(=O)NCC(=O)OCC(=O)NC23CC4CC(CC(C4)C2)C3)cc1	7	/	5	3	/	58*	44*
CCOc1cccc(C(=O)NC(=S)Nc2cccnc2)c1	5	0	-2	1	1	-1	/
Cc1ccc(S(=O)(=O)N2CCCCC2)cc1NC(=O)COC(=O)C1=COCCO1	5	-1	6	4	-1	50*	40*
Cc1ccc(/C=C2/Sc3ccccc3N(CC(=O)NCCCOC(C)C)C2=O)cc1	2	-2	14	1	1	4	/
COc1ccc(-c2cc(-c3ccccc3O)[nH]n2)cc1OC	0	-2	9	9	-5	-3	/
CCOc1ccc(OCCC(=O)N(CC)CC(=O)Nc2c(F)cccc2F)cc1	2	/	0	9	/	0	/
Cc1cc2c(=O)oc(-c3ccccc3Br)nc2s1	3	-6	/	5	1	69*	52*
Cc1noc(C)c1COc1ccc(C(=O)OCC(=O)NC23CC4CC(CC(C4)C2)C3)cc1	2	-1	11	7	-2	81*	80*
O=C(COC(=O)c1cccc(S(=O)(=O)N2CCc3ccccc32)c1)NCc1ccco1	5	1	13	8	1	33*	20
O=C(COC(=O)c1ccccc1)NC12CC3CC(CC(C3)C1)C2	3	/	5	2	/	79*	89*
CCCC(C)NC(=O)COC(=O)c1ccccc1SCC(=O)NC(C)CCC (configuration not stated)	1	-2	6	2	0	39*	43*
COc1ccc(-c2cc(=O)oc3cc(OC(C)C(=O)NC(Cc4c[nH]c5ccc(O)cc45)C(=O)O)ccc23)cc1 (configuration not stated)	5	-3	11	1	0	3	/
Cc1ccc(C(=O)OCC(=O)NC(=O)c2cccn2C)cc1	3	-2	4	2	-2	47*	38*
COc1ccc(/C=C/C(=O)OCC(=O)NC2CCCC(C)C2C)cc1 (configuration not stated)	7	/	9	-3	/	82*	79*
